This is an account of results in ChEMBL document CHEMBL1149321, “Synthesis, radiosynthesis, and biological evaluation of carbon-11 and iodine-123 labeled 2beta-carbomethoxy-3beta-[4'-((Z)-2-haloethenyl)phenyl]tropanes: candidate radioligands for in vivo imaging of the serotonin transporter” (J Med Chem, 2004).

“And” between values parts separate entries of the source, which are not always exact repeats. Identical values can stand only once.

Assay [1] has as its target T1, Sodium-dependent noradrenaline transporter (Homo sapiens, UniProt P23975). The assay is described as follows: In vitro binding affinity against human norepinephrine transporter in human embryonic kidney cell line by using [3H]-[…] radioligand. Type of assay: cell-based.
For assay [2], the target named is T2, Sodium-dependent dopamine transporter (Homo sapiens, UniProt Q01959). As to the kind of experiment: In vitro binding affinity against human dopamine transporter in dog kidney cell line by using [3H]WIN-35428 as the radiotracer. It counts as cell-based.
In assay [3] the target is Sodium-dependent serotonin transporter (Homo sapiens, UniProt P31645). The assay is described as follows: biochemical. It counts as cell-based, kidney.
Assay [4] has as its target T2, Sodium-dependent dopamine transporter. As to the kind of experiment: In vitro binding affinity against human dopamine transporter in dog kidney cell line by using [125I]RTI-55 as radioligand. It counts as cell-based. The method in brief: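 Membranes of MDCK cells stably expressing hDAT, grown in DMEM/10% FBS/geneticin. […] Competitor 12 concentrations 10⁻¹³–10⁻⁵ M in triplicate; GF/B filtration, gamma counting; Ki as geometric mean of ≥3 assays.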

In assay [5] the target is T1, Sodium-dependent noradrenaline transporter. As to the kind of experiment: In vitro binding affinity against human norepinephrine transporter in human embryonic kidney cell line by using [125I]-RTI-55 radioligand. Type of assay: cell-based.
Assay [6] shares this target. The assay is described as follows: In vitro binding affinity against human norepinephrine transporter in human embryonic kidney cell line using [125I]RTI-55 as radioligand. Type of assay: cell-based.
Assay [7] has as its target T2, Sodium-dependent dopamine transporter. As to the kind of experiment: In vitro binding affinity against human dopamine transporter in dog kidney cell line using [125I]RTI-55 as radioligand. Type of assay: cell-based.

T2 sequence (Q01959 whole entry): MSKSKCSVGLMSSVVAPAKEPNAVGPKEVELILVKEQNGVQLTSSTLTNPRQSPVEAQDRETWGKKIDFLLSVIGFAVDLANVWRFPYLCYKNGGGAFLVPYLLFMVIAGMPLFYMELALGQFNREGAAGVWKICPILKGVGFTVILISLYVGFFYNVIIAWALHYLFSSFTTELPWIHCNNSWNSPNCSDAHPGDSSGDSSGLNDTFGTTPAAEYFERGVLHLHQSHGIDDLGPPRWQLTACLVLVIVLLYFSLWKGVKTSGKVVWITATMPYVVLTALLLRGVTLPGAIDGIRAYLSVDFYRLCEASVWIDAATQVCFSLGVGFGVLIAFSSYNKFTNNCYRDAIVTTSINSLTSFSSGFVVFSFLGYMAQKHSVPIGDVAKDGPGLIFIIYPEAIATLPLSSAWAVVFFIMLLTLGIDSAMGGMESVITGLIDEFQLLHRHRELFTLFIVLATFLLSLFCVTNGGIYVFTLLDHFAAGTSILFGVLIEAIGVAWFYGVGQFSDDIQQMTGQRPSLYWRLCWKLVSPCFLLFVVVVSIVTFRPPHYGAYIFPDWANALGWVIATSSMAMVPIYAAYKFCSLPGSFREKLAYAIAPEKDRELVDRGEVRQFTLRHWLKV
T1 sequence (P23975 whole entry): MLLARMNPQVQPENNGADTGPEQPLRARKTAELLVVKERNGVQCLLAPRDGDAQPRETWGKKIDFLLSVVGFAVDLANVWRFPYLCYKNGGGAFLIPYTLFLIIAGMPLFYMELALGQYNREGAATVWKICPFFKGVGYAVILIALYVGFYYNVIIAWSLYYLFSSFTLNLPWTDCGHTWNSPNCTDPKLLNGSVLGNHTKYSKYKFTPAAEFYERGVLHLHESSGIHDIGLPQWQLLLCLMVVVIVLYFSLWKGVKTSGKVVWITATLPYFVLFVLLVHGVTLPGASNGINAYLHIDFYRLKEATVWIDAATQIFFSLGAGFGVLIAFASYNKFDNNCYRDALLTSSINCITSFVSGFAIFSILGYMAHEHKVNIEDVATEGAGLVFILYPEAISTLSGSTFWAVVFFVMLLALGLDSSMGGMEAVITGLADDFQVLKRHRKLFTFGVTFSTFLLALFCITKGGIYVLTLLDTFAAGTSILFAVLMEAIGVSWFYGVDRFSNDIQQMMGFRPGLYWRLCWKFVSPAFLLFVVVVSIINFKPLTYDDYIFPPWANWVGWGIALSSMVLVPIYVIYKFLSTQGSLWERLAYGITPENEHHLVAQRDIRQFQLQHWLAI
Sequence of Sodium-dependent serotonin transporter (P31645 whole entry): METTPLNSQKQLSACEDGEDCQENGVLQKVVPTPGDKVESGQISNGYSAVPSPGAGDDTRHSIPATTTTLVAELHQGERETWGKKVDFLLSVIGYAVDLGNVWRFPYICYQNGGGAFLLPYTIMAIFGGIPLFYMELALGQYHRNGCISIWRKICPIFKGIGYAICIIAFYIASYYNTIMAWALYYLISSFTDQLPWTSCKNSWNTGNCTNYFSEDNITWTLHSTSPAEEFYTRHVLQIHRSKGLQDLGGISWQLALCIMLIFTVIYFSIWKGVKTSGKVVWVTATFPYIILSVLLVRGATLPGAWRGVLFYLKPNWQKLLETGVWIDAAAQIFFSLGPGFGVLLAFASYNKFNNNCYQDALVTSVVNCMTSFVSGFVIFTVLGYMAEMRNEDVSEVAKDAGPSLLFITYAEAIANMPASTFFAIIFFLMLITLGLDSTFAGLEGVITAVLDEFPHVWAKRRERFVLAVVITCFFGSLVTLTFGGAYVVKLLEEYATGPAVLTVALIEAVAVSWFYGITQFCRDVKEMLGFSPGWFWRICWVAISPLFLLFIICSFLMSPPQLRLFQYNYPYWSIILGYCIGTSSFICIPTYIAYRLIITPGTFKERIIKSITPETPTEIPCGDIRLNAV

The term Ki denotes a measure of affinity in units of concentration, obtained from inhibition or displacement. A low value points to a stronger hold on the target. In the case of `CN1C2CCC1C(C(=O)Oc1ccccc1)C(c1ccc(Cl)cc1)C2` (centres undefined), the figures for the inhibition constant (Ki) in assay [1], in assay [2] and in assay [3] were 242 nM, 5.25 nM and 390 nM, respectively.
As for `COC(=O)C1C2CCC(CC1c1ccc(C=C(Br)Br)cc1)N2` (centres undefined), the Ki in assay [4] was 5.6 nM; in assay [5], 5.6 nM; in assay [3] it was 0.08 nM.
Take `COC(=O)C1C(c2ccc(/C=C\Br)cc2)CC2CCC1N2C` (centres undefined): the Ki in assay [4] is 3.1 nM; in assay [5] it was 111 nM; in assay [3] it was 0.08 nM.
For `COC(=O)C1C2CCC(CC1c1ccc(/C=C\Br)cc1)N2` (centres undefined), in that order: 3.9 nM, 2.5 nM and 0.04 nM.
On to `COC(=O)C1C2CCC(CC1c1ccc(I)cc1)N2` (centres undefined), for which the Ki in assay [4] was 0.69 nM; in assay [1], 7.5 nM; in assay [3] it was 0.36 nM.
Consider `COC(=O)C1C(c2ccc(C=C(Br)Br)cc2)CC2CCC1N2C` (centres undefined), for which the inhibition constant (Ki) in assay [4] was found to be 6.73 nM; in assay [5] it was 161 nM; in assay [3] it was 1.35 nM.
In the case of `COC(=O)C1C(c2ccc(/C=C\I)cc2)CC2CCC1N2C` (centres undefined), the results for the Ki in assay [4], in assay [5] and in assay [3] were 22 nM, 450 nM and 0.11 nM, respectively.
Regarding `COC(=O)[C@@H]1C2CC[C@H](C[C@@H]1c1ccc(I)cc1)N2C`, the inhibition constant Ki in assay [4] was 1.3 nM; in assay [1] it was 36 nM; in assay [3] it was 4.2 nM.
In the case of `COC(=O)C1C2CCC(CC1c1ccc(/C=C\I)cc1)N2` (centres undefined), the Ki in assay [4] was 3.5 nM; in assay [6], 24 nM; in assay [3] it was 0.05 nM and 0.04 nM (2×); in assay [7], 15 nM; in assay [7] (kidney), 15 nM.
